Reference: ChEMBL document CHEMBL3870302, “Computer-aided identification, synthesis and evaluation of substituted thienopyrimidines as novel inhibitors of HCV replication” (Eur J Med Chem, 2016)
pEC50, pIC50: −log10 of the molar value.

Columns and labels:
[1] = Cytotoxicity against human HuH5.2 cells assessed as reduction in metabolic activity after 72 hrs by MTS assay; type: toxicity, cell-based, Huh-5-2; conditions: for CC50 at 72 h: HuH5.2 cells
Method in brief: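 Run in parallel with the replicon assay: Huh 5-2 replicon cells, 6 500 cells/well, compound series for 72 h at 37 °C, 5% CO2. Medium then replaced with 5% MTS in phenol red-free medium for 1.5 h. Absorbance at 498 nm expressed as % untreated cells; CC50 from dose-response curve as 50% reduction in metabolic activity, mean of ≥2 experiments.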

[2] = Inhibition of Hepatitis C virus genotype 1b (con1) full length C-terminal His-tagged NS3 helicase expressed in Escherichia coli Rosette(DE3) assessed as inhibition of 5'-Cy5/3'-IAbRQ-labeled DNA unwinding activity by molecular beacon assay; parameters: species or system Hepatitis C virus (isolate Con1)
Method in brief: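 Molecular beacon unwinding assay: 25 mM MOPS pH 6.5, 1.25 mM MgCl2, 5% DMSO, 5 µg/ml BSA, 0.01% Tween20, 0.05 mM DTT, 5 nM fluorescent DNA substrate, 12.5 nM NS3h, 1 mM ATP.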

[3] = Selectivity index, ratio of CC50 for human HuH5.2 cells to EC50 for hepatitis C virus genotype 1b infected in human HuH5.2 cells; type: toxicity, cell-based; conditions: for selectivity ratio: HuH5.2 cells, read-out: Ratio CC50/EC50
Method in brief: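 Ratio of CC50 (MTS metabolic read-out, 72 h) to EC50 (replicon luciferase read-out, 72 h), both measured in parallel on Huh 5-2 genotype 1b replicon cells.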

Hepatitis C virus = assay: Antiviral activity against Hepatitis C virus genotype 1b infected in human HuH5.2 cells after 72 hrs by luciferase reporter gene assay; type: functional, cell-based, Hepacivirus hominis
Method in brief: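 Huh 5-2 cells with genotype 1b I389luc-ubi-neo/NS3-3'/5.1 subgenomic replicon, seeded 6 500 cells/well in DMEM/10% FCS without Geneticin, overnight 37 °C. Compound (DMSO stock diluted in medium) in 1:5 four-step or 1:2 eight-step series, 72 h. Cells PBS-washed, lysed 5 min, luciferase luminescence read, converted to % untreated control; EC50 from dose-response curve, mean of ≥2 independent experiments.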

[4] = Inhibition of protease domain lacking Hepatitis C virus genotype 1b (con1) C-terminal His-tagged NS3 helicase ATP hydrolysis activity using ATP as substrate preincubated followed by substrate addition measured after 15 mins in presence of poly U RNA by malachite green-based assay; parameters: species or system Hepatitis C virus (isolate Con1)
[5] = Inhibition of protease domain lacking Hepatitis C virus genotype 1b (con1) C-terminal His-tagged NS3 helicase ATP hydrolysis activity using ATP as substrate preincubated followed by substrate addition measured after 15 mins in absence of poly U RNA by malachite green-based assay; parameters: species or system Hepatitis C virus (isolate Con1)
[6] = Inhibition of Cy5-labeled dT15 DNA binding to Hepatitis C virus genotype 1b (con1) NS3 helicase DNA by fluorescence polarization assay; parameters: species or system Hepatitis C virus (isolate Con1)
Method in brief: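 Displacement of NS3h from a DNA oligonucleotide, 15 nM NS3h in 25 mM MOPS pH 7.5, 1.25 mM MgCl2, 0.0025 mg/ml BSA, 0.005% Tween20, 0.025 mM DTT.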

[7] = Hepatitis C virus, genotype 1b, Huh-5-2, 72 h

| SMILES | pIC50 [2] | pEC50 (Hepatitis C virus; [7]) | EC90 (Hepatitis C virus; [7]) | pIC50 [4] | pIC50 [5] | pIC50 [6] | pEC50 (Hepatitis C virus) | CC50 at 72 h [1] | selectivity ratio [3] | CC50 ([1]; huh-5-2, 72 h, 72 h) | Ratio CC50/EC50 [3] |
| --- | --- | --- | --- | --- | --- | --- | --- | --- | --- | --- | --- |
| O=C(NNc1ncnc2sc3c(c12)CCCC3)c1cc2ccccc2[nH]1 | 3.65 | 4.68 | – | – | – | – | – | 74.5 µM | 3.6 | – | – |
| Cc1ccc2nc(-c3ccc4nc(-c5ccc(N)cc5)sc4c3)sc2c1S(=O)(=O)O | 5.00 | – | – | 4.40 | < 3.70 | 4.34 | – | – | – | – | – |
| Cc1sc2ncnc(NNC(=O)c3cnccn3)c2c1C | < 3.00 | 7.41 | 0.319 µM | – | – | – | – | 1.67 µM | 43.3 | – | – |
| C/C(=N/Nc1ncnc2sc(C)c(C)c12)c1cc(O)ccc1O | < 3.00 | 5.80 | 4.65 µM | – | – | – | – | > 305 µM | > 193 | – | – |
| c1ccc2c(Nc3ncnc4sc5c(c34)CCCC5)cccc2c1 | < 3.00 | 4.49 | > 33.5 µM | – | – | – | – | 281 µM | 8.7 | – | – |
| C/C(=N\Nc1ncnc2sc3ccccc3c12)c1nc2ccccc2[nH]1 | < 3.00 | 5.96 | 3.25 µM | – | – | – | – | 19.1 µM | 17.4 | – | – |
| C/C(=N\Nc1ncnc2sc3ccccc3c12)c1cc(O)ccc1O | < 3.00 | 6.32 | 0.897 µM | – | – | – | – | 21 µM | 44.2 | – | – |
| Cc1c(Cl)sc2ncnc(NNC(=O)c3ccccc3O)c12 | 3.51 | 6.80 | – | – | – | – | – | > 8.96 µM | > 56.1 | – | – |
| O=C(NNc1ncnc2sc3c(c12)CCCC3)c1ccc2ccccc2n1 | < 3.00 | 4.78 | – | – | – | – | – | 40.4 µM | 2.4 | – | – |
| O=C(NNc1ncnc2sc3c(c12)CCCC3)c1cc(O)ccc1O | < 3.00 | 6.30 | 0.945 µM | – | – | – | – | 99.9 µM | 199 | – | – |
| Cc1nc(NNC(=O)c2ccccc2O)c2c3c(sc2n1)CCCC3 | < 3.00 | 5.90 | 3.07 µM | – | – | – | – | 25 µM | 19.8 | – | – |
| O=C(O)C1=CC(=C(c2ccc(O)c(C(=O)O)c2)c2ccc(O)c(C(=O)O)c2)C=CC1=O [AURINTRICARBOXYLIC ACID] | 6.52 | – | – | 5.29 | 5.48 | 5.70 | – | – | – | – | – |
| O=C(NNc1ncnc2sc3c(c12)CCC3)c1cc(O)ccc1O | < 3.00 | 5.63 | 3.67 µM | – | – | – | – | 198 µM | 84.6 | – | – |
| Cc1c(Cl)sc2ncnc(NNC(=O)c3ccccn3)c12 | < 3.00 | 7.06 | 0.286 µM | – | – | – | – | > 9.38 µM | > 106 | – | – |
| CCc1sc2ncnc(N/N=C(/C)c3cc(O)ccc3O)c2c1C | < 3.00 | 6.10 | 1.62 µM | – | – | – | – | > 292 µM | > 364 | – | – |
| O=C(NNc1ncnc2sccc12)c1ccccn1 | < 3.00 | 6.50 | 0.671 µM | – | – | – | – | 138 µM | 445 | – | – |
| O=C(NNc1ncnc2sc3ccccc3c12)c1cnccn1 | < 3.00 | 7.14 | 0.192 µM | < 3.00 | – | 3.02 | – | 1.34 µM | 18.5 | – | – |
| C/C(=N/Nc1ncnc2sccc12)c1cc(O)ccc1O | 3.64 | 5.55 | 4.55 µM | – | – | – | – | 226 µM | 81 | – | – |
| O=C(NNc1ncnc2sc3c(c12)CCCC3)c1nc2ccccc2[nH]1 | < 3.00 | 6.77 | 0.679 µM | – | – | – | – | 3.14 µM | 18.5 | – | – |
| Oc1ccc(O)c(/C=N/Nc2ncnc3sc4c(c23)CCCC4)c1 | < 3.00 | 5.93 | 2.92 µM | – | – | – | – | 36.8 µM | 31.5 | – | – |
| C/C(=N\Nc1ncnc2sc3ccccc3c12)c1ccccc1O | < 3.00 | 7.06 | 0.421 µM | < 3.00 | – | 3.08 | – | 11.5 µM | 134 | – | – |
| C/C(=N/Nc1ncnc2sccc12)c1ccccc1O | < 3.00 | 5.33 | > 10.6 µM | – | – | – | – | 80.5 µM | 17.2 | – | – |
| O=C(NNc1ncnc2sc3ccccc3c12)c1cc(O)ccc1O | < 3.00 | 6.17 | 2.14 µM | – | – | – | – | 46.5 µM | 68.3 | – | – |

Second part, led by results:

| pIC50 [2] | pEC50 (Hepatitis C virus; [7]) | EC90 (Hepatitis C virus; [7]) | pIC50 [4] | pIC50 [5] | pIC50 [6] | pEC50 (Hepatitis C virus) | SMILES | CC50 at 72 h [1] | selectivity ratio [3] | CC50 ([1]; huh-5-2, 72 h, 72 h) | Ratio CC50/EC50 [3] |
| --- | --- | --- | --- | --- | --- | --- | --- | --- | --- | --- | --- |
| < 3.00 | 6.10 | < 2.24 µM | – | – | – | – | C/C(=N/Nc1ncnc2sc3c(c12)CCC3)c1nc2ccccc2[nH]1 | 6.83 µM | 8.3 | – | – |
| < 3.00 | 4.21 | > 277 µM | – | – | – | – | C/C(=N\Nc1ncnc2sc3c(c12)CCCC3)c1cc2ccccc2[nH]1 | 26 µM | 0.42 | – | – |
| < 3.00 | 5.93 | 1.44 µM | – | – | – | – | C/C(=N/Nc1ncnc2sc3c(c12)CCC3)c1ccccn1 | 14 µM | 11.9 | – | – |
| < 3.00 | 7.16 | 0.24 µM | – | – | – | – | C/C(=N\Nc1nc(C)nc2sc3c(c12)CCCC3)c1cnccn1 | > 3 µM | > 42.7 | – | – |
| 3.60 | 6.66 | 0.352 µM | 3.48 | < 3.00 | < 3.00 | – | O=C(NNc1ncnc2sc3c(c12)CCC3)c1ccccc1O | 119 µM | 538 | – | – |
| < 3.00 | 7.24 | 0.289 µM | – | – | – | – | C/C(=N/Nc1ncnc2sc(Cl)c(C)c12)c1cnccn1 | 3.13 µM | 53.9 | – | – |
| < 3.00 | 5.59 | 20.1 µM | 3.11 | 3.12 | < 3.00 | – | C/C(=N\Nc1ncnc2sc3c(c12)CCCC3)c1ccccc1O | 154 µM | 59.2 | – | – |
| < 3.00 | 5.89 | 3.75 µM | – | – | – | – | O=C(NNc1ncnc2sc3c(c12)CCCC3)c1cnccn1 | 10.6 µM | 8.21 | – | – |
| < 3.00 | – | – | – | – | – | > 6.00 | C/C(=N\Nc1ncnc2sc3c(c12)CCCC3)c1cc(O)ccc1O (stereo in doubt; form 1) | – | – | > 141 µM | > 141 |
| < 3.00 | 6.56 | 0.567 µM | – | – | – | – | O=C(NNc1ncnc2sc3c(c12)CCCC3)c1ccccc1O | 63.6 µM | 233 | – | – |
| < 3.00 | 6.13 | 1.94 µM | – | – | – | – | O=C(NNc1ncnc2sc3c(c12)CCC3)c1ccccn1 | 6.61 µM | 8.9 | – | – |
| < 3.00 | 6.45 | 2.85 µM | – | – | – | – | C/C(=N\Nc1ncnc2sc3c(c12)CCCC3)c1cnccn1 | 57.1 µM | 160 | – | – |
| < 3.00 | 6.23 | 1.11 µM | – | – | – | – | O=C(NNc1ncnc2sc3c(c12)CCC3)c1nc2ccccc2[nH]1 | 7.46 µM | 11.6 | – | – |
| < 3.00 | 4.26 | > 104 µM | – | – | – | – | c1ccc2[nH]c(Nc3ncnc4sc5c(c34)CCCC5)nc2c1 | 231 µM | 4.2 | – | – |
| < 3.00 | > 6.16 | – | – | – | – | – | C/C(=N\Nc1ncnc2sc3c(c12)CCCC3)c1ccc2ccccc2n1 | 7.23 µM | > 10.4 | – | – |
| < 3.00 | 5.76 | 4.07 µM | – | – | – | – | C/C(=N\Nc1ncnc2sc3c(c12)CCC3)c1ccccc1O | 141 µM | 82.9 | – | – |
| < 3.00 | 4.37 | 83.2 µM | < 3.00 | – | 3.17 | – | O=S(=O)(NNc1ncnc2sc3c(c12)CCCC3)c1ccccn1 | 145 µM | 3.4 | – | – |
